# Sampled rows, rich in hits. Any-hit rate of the full collection: about 4.8%.
# APP 5'UTR act – APP 5'UTR luciferase reporter activation; SH-SY5Y APP 5'UTR luciferase reporter, luminescence; zero percent = DMSO vehicle wells; activation, % at 2 µM; 190,000 compounds, 1% hits;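 active means activation above a set limit, based on mean plus 3 SD of controls, cut at about 140% in these data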
# NF-kB expr up – compounds increasing NF-kB expression in human neuronal cells. NF-kB reporter expression; hits give high values. fold change at 12.5 µM. 190,000 compounds, 1.6% hits. AID 1239; in the data active means fold change above about 3.3
# APP transl inh – APP translation inhibition; SH-SY5Y APP 5'UTR-luciferase reporter, luminescence; inhibition, % at 2 µM; 190,000 compounds, 0.82% hits;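 active means inhibition above a set limit, derived from the sample mean plus 3 SD, cut at about 45% in these data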
# FLuc stim CS – firefly luciferase counter-screen for stimulation assays. AID 1027. ATPlite luciferase biochemical, luminescence, 10 min; 0 = ATP-free wells, 1 = DMSO control. 200,000 tested, under 10 active. activation factor at 10 µM;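 active means luciferase activation factor, scaled between plate controls, of at least 2 with compound at 10 µM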
# Target sequence (P08659 whole entry, looked up): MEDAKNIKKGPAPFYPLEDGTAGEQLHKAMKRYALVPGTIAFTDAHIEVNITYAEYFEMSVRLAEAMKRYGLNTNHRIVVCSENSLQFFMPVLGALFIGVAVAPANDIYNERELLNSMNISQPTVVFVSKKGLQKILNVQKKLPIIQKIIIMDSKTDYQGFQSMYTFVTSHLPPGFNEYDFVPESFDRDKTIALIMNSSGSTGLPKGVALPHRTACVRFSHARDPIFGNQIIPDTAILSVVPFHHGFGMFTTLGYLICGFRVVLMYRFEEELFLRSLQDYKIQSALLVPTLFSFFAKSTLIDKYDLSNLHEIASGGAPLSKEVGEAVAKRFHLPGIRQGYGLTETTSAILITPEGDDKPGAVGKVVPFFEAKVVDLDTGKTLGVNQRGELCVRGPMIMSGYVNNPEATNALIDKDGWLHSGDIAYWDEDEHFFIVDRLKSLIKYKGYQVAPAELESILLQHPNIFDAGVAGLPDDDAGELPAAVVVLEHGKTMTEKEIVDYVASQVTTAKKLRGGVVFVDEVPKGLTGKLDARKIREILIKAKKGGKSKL
#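 Assay system: Luciferase/luciferin detection reagent, cell-free biochemical luciferase assay / Read-out: luciferase activation / Benchmarks: No-ATP low control, compound-free enzyme-plus-ATP high control / Medium: PBS buffer for ATP / Detection: luminescence measurement of luciferase light output / Schedule: 10 min at ambient temperature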
# FLuc inh counter – inhibits firefly luciferase, flagging false hits in luciferase inhibition screens; ATPLite firefly luciferase biochemical luminescence, 10 min; inhibition, % at 10 µM; 200,000 compounds, 1.5% hits; AID 1006;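 active means inhibition above about 50% when tested at 10 µM, limit read from the data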
# STAT1 activator – activators of IFN-gamma induced STAT1 signaling; NIH 3T3 STAT1-luciferase reporter, luminescence; 100% = IFN-gamma alone, no compound; activation (% of control), % at 5.5 µM; 200,000 compounds, 2.6% hits;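 active means activation above the screen-wide mean activation plus 3 SD, cut at about 130% in these data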;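 further: raw ratio to IFN-gamma control signal so 100% means no change and 0% no light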
# * marks the source's active call; other numbers are inactive results; / = not tested or not shown.
SMILES,APP 5'UTR act,NF-kB expr up,APP transl inh,FLuc stim CS,FLuc inh counter,STAT1 activator
CCOC(=O)C1=C(Nc2ccccc2)CC(C)(O)C(C(=O)OCC)C1c1ccc(Cl)cc1 (configuration not stated),21,1,-21,1.1,-7,90
O=C(NC1C(=O)NNC1c1ccccc1)c1ccc(F)cc1 (configuration not stated),3,1.6,-3,1.1,-5,129*
CCCC1C2C(=O)N(c3ccccc3OCC)C(=O)C2ON1c1ccccc1 (configuration not stated),-9,1,10,1.1,-8,91
COc1ccc(-c2cc(-c3ccccc3)c(C#N)c(S(C)(=O)=O)n2)cc1,10,6.3*,-10,1.1,-8,107
Cc1cc(/C=C2/C(=O)NN(c3ccccc3)C2=O)c(C)n1-c1ccc(O)cc1,117,0.64,-117,0,95*,119
CN(C)c1nnnn1-c1ccc(OC(F)(F)F)cc1,-2,1.1,2,1,0,107
O=C(N/N=C/c1ccc(O)c2ncccc12)c1cccc(Br)c1,-63,0.78,63*,1,2,108
O=C(c1cccs1)N1CCN(c2ccccc2)CC1,9,1,-9,1,-2,102
COc1ccc(NC(=O)C(NC(=O)c2ccc(=O)[nH]c2)c2ccc(OC)cc2)cc1 (configuration not stated),22,0.89,-22,1,-4,105
COc1ccc(-c2cc(C(=O)N3CCN(c4ccccc4)CC3)c3ccccc3n2)cc1,-75,1.1,75*,0.4,64*,105
Cc1ccc(N/C(N)=N/c2nc(CSc3nnc(C)s3)cc(=O)[nH]2)c(C)c1,-93,3.1,93*,1.1,-10,95
Cc1ccc(C(=O)Oc2oc(-c3ccco3)nc2C=Nc2ccccc2)cc1,49,3,-49,1,0,139*
Cc1cccc(C)c1NC(=S)NCCSc1ccc(Cl)cc1,4,1.3,-4,1.1,-10,101
O=C(Nc1ccc(C(F)(F)F)cc1)c1cnc(N2CCN(c3ccccn3)CC2)c2ccccc12,19,1.4,-19,1.1,-8,100
O=C(NC1CCCC1)c1cc2c(ccc3ccccc32)o1,10,3.4*,-10,0.9,10,137*
Cc1cccc(Cc2nnc(CCC(=O)N(CC3CC3)CC3CCCO3)o2)c1 (configuration not stated),50,2.4,-50,1,-3,136*
COc1ccc(-c2cn3cc([N+](=O)[O-])ccc3n2)cc1OC,33,1.5,-33,0.8,21,120
O=c1c(-c2cnn(-c3ccccc3)c2)coc2cc(O)ccc12,140*,3.7*,-140,0.7,35,132*
COC(=O)CN(c1ccc(OCc2ccccc2)cc1)S(C)(=O)=O,-2,0.99,2,1.1,-5,95
COc1ccc(-c2cc(-c3ccc(OC)c(OC)c3)n[nH]2)c(O)c1,127,4*,-127,0.9,8,97
Cn1ccc2c([N+](=O)[O-])cccc2c1=O,6,2.4,-6,1,-5,99
CNS(=O)(=O)c1cc(OC)c(OC)cc1CC(=O)OC,16,1.1,-16,1.1,-6,102
Cc1ccc(C(=O)Nc2ccc(CC(=O)O)cc2)o1,-2,1.1,2,1,-2,98
NC(=O)c1c(NC(=O)c2ccco2)sc2c1CCC2,29,3.2,-29,0.7,30,150*
CN=c1scc(C)n1/N=C/c1ccc(O)c(O)c1O,0,0.98,0,0,97*,90
SMILES,APP 5'UTR act,NF-kB expr up,APP transl inh,FLuc stim CS,FLuc inh counter,STAT1 activator
O=C1N=C(N2CCCCC2)SC1=C1CCCCC1,64,2.6,-64,0.9,8,121
COc1cccc(NC(=O)CSc2ncnc3c2oc2ccccc23)c1,-2,1,2,1,-1,95
CC1CCCN(S(=O)(=O)c2ccc(NC(=O)CCN3C(=O)c4ccccc4C3=O)cc2)C1 (configuration not stated),-15,1,15,1.1,-7,102
O=C(O)CN1CCN(Cc2ccccc2F)C1=O,14,1.2,-14,1,-1,103
O=C(O)CSc1cccc[n+]1[O-],-2,1,2,1,-4,97
O=[N+]([O-])c1ccc(Sc2cccc3cccnc23)c([N+](=O)[O-])c1,-55,1.8,55*,1.1,-10,108
NC(=O)C1CCN(c2nc(-c3ccccc3)nc3ccccc23)CC1,-7,0.71,7,1,-2,92
CC(C)(C)C(=O)Nc1cccc2[nH]ncc12,12,1.2,-12,1,-4,104
O=C(O)C1CCCCC1C(=O)Nc1cccc2ccccc12 (configuration not stated),5,1.2,-5,1.1,-6,143*
Cc1nn(-c2ccccc2Cl)c(Cl)c1/C=N/Nc1nc2ccccc2s1,-39,0.36,39,0.2,81*,70
CCCN=Cc1sc2ccc(OCC)cc2c1O,45,1.8,-45,0.9,10,130*
FC(F)(F)c1ccccc1NC(=S)NN=C1CCCCCC1,-93,1.4,93*,1,0,97
C/C(=N/NC(=O)c1ccccc1)c1ccc(NC(=O)C(F)(F)F)cc1,52,1.3,-52,1,1,108
CC1(C)C=C(c2ccc(C=O)s2)CC(C)(C)N1C=O,-6,1,6,1,-4,93
CCOc1cc(CNc2ccc(N(C)C)cc2)cc(Br)c1OCC(=O)NC(C)(C)C,105,0.44,-105,1,-4,145*
Cc1cccc(Oc2ccc(N)cc2)c1,-7,1,7,1,-3,102
c1ccc2c(c1)CCN(C1=Nc3cccc4cccc1c34)C2,101,2.3,-101,0.5,52*,101
c1ccc(-c2noc(-c3ccc4ccccc4c3)n2)nc1,-49,0.2,49*,0,96*,18
N/C(=N\OC(=O)c1ccc(Cl)c(Cl)c1)c1ccccn1,140*,4.5*,-140,0.5,46,131*
COc1cc(/C=C/C(=O)c2ccc(Cl)s2)cc(OC)c1O,-11,0.79,11,1,1,87
Cc1cc(C)c2cccc(N)c2n1,16,1.1,-16,1,-4,96
O=C(c1ccc(Cl)cc1[N+](=O)[O-])N1CCOCC1,-5,1.2,5,1.1,-8,100
c1ccc2c(Oc3ccc4c(c3)OCO4)nncc2c1,120,4.3*,-120,0.5,47,138*
O=C(NC(=S)Nc1ccc2c(c1)OCCO2)c1ccc(F)cc1Cl,13,2,-13,1,4,131*
COCCNC(=S)N/N=C/c1ccc2c(c1)OCCO2,-19,1.1,19,0.4,59*,98
Cc1cc(C(=O)Nc2nc3c(s2)CCCC3)no1,152*,5.1*,-152,0.5,50,139*
Cc1ccc2oc(-c3cccc(NC(=O)Cc4cccs4)c3)nc2c1,-5,1.1,4,1,5,120
Cc1sc(NC(=S)NC(=O)c2ccco2)c(C(N)=O)c1C,37,1.2,-37,0.9,9,107
